Assay results from PMC11341692 (Nature Communications, 2024).

Tested on: NET formation in human peripheral blood neutrophils
Assay: MPO-ANCA-IC-induced NET formation in primed human peripheral blood neutrophils
Assay type: cell-based
Details: for MPO-ANCA-IC-induced NET formation: avacopan 0.1 and 1 µM
Procedure, shortened: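 Neutrophils isolated with Polymorphprep from the blood of healthy volunteers (n = 3). Cells were pretreated 15 min with an NE inhibitor (0, 50, 500 µM) or a C5aR inhibitor (0, 0.1, 1 µM), then primed with 5 ng/ml TNF-α or 100 ng/ml C5a for 15 min at 37 °C. They were seeded on MPO-ANCA-IC-coated chambers at 5 × 10^5/well for 3–4 h at 37 °C, then PFA-fixed and stained for CD15, Cit-H3 and DAPI. DAPI-positive DNA area per neutrophil was taken from three random images per well.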

CC(C)(C)C(=O)Oc1ccc(S(=O)(=O)Nc2ccccc2C(=O)NCC(=O)O)cc1 [Sivelestat]
DAPI-positive DNA area per neutrophil (TNF-α + MPO-ANCA-IC, sivelestat 0, 50, and 500 µM): reduced by sivelestat dose-dependently and significantly
Neutrophil swelling (fold change) (TNF-α + MPO-ANCA-IC, sivelestat 500 µM): significantly suppressed

Cc1ccc(NC(=O)[C@H]2CCCN(C(=O)c3c(C)cccc3F)[C@H]2c2ccc(NC3CCCC3)cc2)cc1C(F)(F)F [Avacopan, avacopan]
MPO-ANCA-IC-induced NET formation (C5a-primed neutrophils): suppressed
MPO-ANCA-IC-induced NET formation (TNF-α-primed neutrophils): but not in TNF-α-primed neutrophils
